Measurements collected from several papers.
Protocols differ between the studies behind these lines.
Target: Tyrosine-protein kinase Srms (SRMS, Homo sapiens, UniProt Q9H3Y6)

Cn1cc(-c2cc(F)cc(N3CCn4c(cc5c4CCCC5)C3=O)c2CO)cc(Nc2ccc(N3CCN(C4COC4)CC3)cn2)c1=O — inhibition (enzyme activity, inhibitor; 0.1 µM): 17%
COc1ncccc1-c1cnn2ccc(N3CCN(C(=O)OC(C)C)CC3)nc12 — remaining binding (binding, competition with immobilised ligand; 1 µM): 78%
Nc1ncc(-c2nc(N3CCOCC3)nc(N3CCOCC3)n2)c(C(F)F)n1 — remaining binding (cell-free assay, competition with immobilised ligand; 10 µM): 88%
Cn1cncc1[C@@](O)(COc1ccc(C#N)cc1-c1ccc(OC(F)(F)F)cc1)c1ccc(C#N)cc1 — remaining binding (cell-free assay, competition with immobilised ligand; 1 µM): 100%
O=c1[nH]c2ccccc2n1C1CCN(Cc2ccc(-c3[nH]c4cc5ncnc5cc4nc3-c3ccccc3)cc2)CC1 — remaining signal (cell-free assay; 0.5 µM): 93.1%
N#CC1(c2ccccn2)CCN(Cc2cc(C(=O)O)c(=O)n3ccccc23)CC1 — remaining binding (cell-free assay, competition with immobilised ligand; 1 µM): 93%
Cc1nn(C)cc1-c1nc2c(N3CCN(Cc4ccc(Cl)cc4)CC3)c(Cl)cnc2[nH]1 — remaining binding (binding, competition with immobilised ligand; 1 µM): 100%
Cn1cc(-c2cccc(N3CCc4c(sc5c4CC(C)(C)C5)C3=O)c2CO)cc(Nc2ccncn2)c1=O — inhibition (enzyme activity, inhibitor; 1 µM): -3%
